The values that follow come from article PMC3178989 (Indian Journal of Pharmaceutical Sciences, 2010).

The structures appear in SMILES notation. ≈ marks a conversion by molar mass, not a printed value. A value given as a limit tells only on which side of the number the result lay.

For one data set, the system named is HIV-2(ROD). As to the kind of experiment: Inhibition of HIV-2 induced cytopathic effect in MT-4 cells. The conditions noted are these: for EC50: MT4, 120 h, read-out: IC50a (50% effective concentration, 50% protection of MT-4 cells against the cytopathic effect of HIV). The format is cell-based. In outline: (§1)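 MT-4 cells were kept in RPMI 1640 with 10% heat-inactivated FCS, 2 mM glutamine, 0.1% sodium bicarbonate and 20 µg/ml gentamicin. Virus stocks (HIV-1 IIIB/LAI, HIV-2 ROD) were grown and titred in MT-4 cells and stored at -70°. 100-300 CCID50 were added to cells at 6×10^5 cells/ml with test compound, then incubated 5 d at 37°. Protection from cytopathic effect was read as viable cells by MTT. A reference drug was run alike.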

For another data set, the system named is mock-infected MT-4 cells. As to the kind of experiment: Cytotoxicity for mock-infected MT-4 cells. The format is cell-based. The conditions noted are these: MTT, printed in both strain rows. The method in brief: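 Mock-infected MT-4 cells were grown in RPMI 1640 with 10% heat-inactivated FCS, 2 mM glutamine, 0.1% sodium bicarbonate and 20 µg/ml gentamicin. Cells (6×10^5 cells/ml) were exposed to test compound, and viability was measured by MTT to derive the 50% cytotoxic concentration. A reference drug was tested the same way.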

Data set [1] has as its system Herpes simplex virus-1 (KOS). As to the kind of experiment: microbe, parasite or virus in culture. The format is cell-based. The conditions noted are these: for EC50: Human alphaherpesvirus 1, read-out: EC50 Herpes simplex virus-1 (KOS).
The test system of data set [2] is Herpes simplex virus-2 (G). As to the kind of experiment: microbe, parasite or virus in culture. The conditions noted are these: Human alphaherpesvirus 2, read-out: EC50 Herpes simplex virus-2 (G). The format is cell-based.
The test system of another data set is Vaccinia virus. As to the kind of experiment: microbe, parasite or virus in culture. The format is cell-based. The note with it: for EC50: Orthopoxvirus vaccinia, read-out: EC50 Vaccinia virus.
The test system of a further data set is HEL cultures. The conditions noted are these: microscopically detectable alteration of normal cell morphology.
For data set [3], the system named is Herpes simplex virus-1 TK- KOS ACVr. As to the kind of experiment: microbe, parasite or virus in culture. The format is cell-based. The note with it: Human alphaherpesvirus 1, read-out: EC50 Herpes simplex virus-1 TK- KOS ACVr.
Another data set relates to HIV-1(IIIB). As to the kind of experiment: Inhibition of HIV-1 induced cytopathic effect in MT-4 cells. The format is cell-based, Human immunodeficiency virus-1. The note with it: strain IIIB, 5 d, MTT. The method in brief:
as §1

`O=C(O)c1ccccc1-n1c(-c2ccccc2)nc2ccccc2c1=O` [AA1, 2-(4-oxo-2-phenyl-4H-quinazolin-3-yl)-benzoic acid]: the EC50 with HIV-2(ROD) is greater than 125 µg/mL; in data set [1], 100 µg/mL (≈ 292 µM); in data set [2] it was 58 µg/mL (≈ 169 µM); with Vaccinia virus, greater than 100 µg/mL. Further, in the data set with mock-infected MT-4 cells, the “IC50b (50% cytotoxic concentration, reduces viability of mock-infected MT-4 cells by 50%)” value was greater than 125 µg/mL. Moreover, the Minimum cytotoxic concentration in the data set with HEL cultures was greater than 100 µg/mL.
On to `O=C(O)c1cc(Br)ccc1-n1c(-c2ccccc2)nc2ccccc2c1=O` [AA2, 5-Bromo-2-(4-oxo-2-phenyl-4H-quinazolin-3-yl)-benzoic acid], for which the EC50 with HIV-2(ROD) was greater than 88.2 µg/mL; in data set [1], 50 µg/mL (≈ 119 µM); in data set [2] it was 58 µg/mL (≈ 138 µM); with Vaccinia virus it was 100 µg/mL (≈ 237 µM); in data set [3], 58 µg/mL (≈ 138 µM). Besides, the “IC50b (50% cytotoxic concentration, reduces viability of mock-infected MT-4 cells by 50%)” value in the data set on mock-infected MT-4 cells was found to be 88.20 µg/mL. This compound came in with a Minimum cytotoxic concentration with HEL cultures greater than 100 µg/mL.
In the case of `O=C(O)c1cc(Br)cc(Br)c1-n1c(-c2ccccc2)nc2ccccc2c1=O` [AA3, 3,5-dibromo-2-(4-oxo-2-phenyl-4H-quinazolin-3-yl)-benzoic acid], the EC50 is greater than 125 µg/mL with HIV-2(ROD); 50 µg/mL (≈ 100 µM) in data set [1]; 100 µg/mL (≈ 200 µM) in data set [2]; 100 µg/mL (≈ 200 µM) in the data set with Vaccinia virus; 100 µg/mL (≈ 200 µM) in data set [3]. Moreover, the “IC50b (50% cytotoxic concentration, reduces viability of mock-infected MT-4 cells by 50%)” value with mock-infected MT-4 cells is greater than 125 µg/mL. The Minimum cytotoxic concentration in the data set with HEL cultures is greater than 100 µg/mL.
As for `Cc1cn([C@H]2C[C@H](N=[N+]=[N-])[C@@H](CO)O2)c(=O)[nH]c1=O` [AZT, reference compound], the “IC50a (50% effective concentration, 50% protection of MT-4 cells against the cytopathic effect of HIV)” value with HIV-1(IIIB) worked out at 0.0012 µg/mL; with HIV-2(ROD) (strain ROD, MT-4 cells, 5 d, MTT), 0.00062 µg/mL. Besides, in the data set with mock-infected MT-4 cells, the “IC50b (50% cytotoxic concentration, reduces viability of mock-infected MT-4 cells by 50%)” value was 65.90 µg/mL.
Take `O=c1[nH]c(=O)n([C@H]2C[C@H](O)[C@@H](CO)O2)cc1/C=C/Br` [Brivudin, reference compound]: the EC50 was determined as 0.04 µg/mL (≈ 0.12 µM) in data set [1], 22 µg/mL (≈ 66 µM) in data set [2], 6 µg/mL (≈ 18 µM) in the data set on Vaccinia virus and 10 µg/mL (≈ 30 µM) in data set [3].
With `Nc1ccn(C[C@@H](CO)OCP(=O)(O)O)c(=O)n1` [Cidofovir, reference compound], the EC50 in data set [1] turned out to be 0.8 µg/mL (≈ 2.87 µM); in data set [2] it was 0.8 µg/mL (≈ 2.87 µM); in the data set with Vaccinia virus it was 10 µg/mL (≈ 35.8 µM); in data set [3], 1 µg/mL (≈ 3.58 µM).
Consider `O=C(O)c1ccccc1-n1c(-c2ccccc2)nc2c(Br)cc(Br)cc2c1=O` [DBR1, 2-(6,8-Dibromo-4-oxo-2-phenyl-4H-quinazolin-3-yl)-benzoic acid], for which the EC50 is greater than 83.2 µg/mL with HIV-2(ROD); 58 µg/mL (≈ 116 µM) in data set [1]; 50 µg/mL (≈ 100 µM) in data set [2]; 100 µg/mL (≈ 200 µM) with Vaccinia virus; 100 µg/mL (≈ 200 µM) in data set [3]. Besides, in the data set on mock-infected MT-4 cells, the “IC50b (50% cytotoxic concentration, reduces viability of mock-infected MT-4 cells by 50%)” value turned out to be 83.15 µg/mL. In the data set on HEL cultures, this compound displayed a Minimum cytotoxic concentration greater than 100 µg/mL.
In the case of `O=C(O)c1cc(Br)ccc1-n1c(-c2ccccc2)nc2c(Br)cc(Br)cc2c1=O` [DBR2, 5-Bromo-2-(6,8-dibromo-4-oxo-2-phenyl-4H-quinazolin-3-yl)-benzoic acid], the EC50 in the data set on HIV-2(ROD) is greater than 64.2 µg/mL; in data set [1], greater than 20 µg/mL; in data set [2], greater than 20 µg/mL; with Vaccinia virus, greater than 20 µg/mL; in data set [3] it was greater than 20 µg/mL. For the same compound, the “IC50b (50% cytotoxic concentration, reduces viability of mock-infected MT-4 cells by 50%)” value with mock-infected MT-4 cells was 64.18 µg/mL. The same compound had a Minimum cytotoxic concentration with HEL cultures of 100 µg/mL.
Consider `O=C(O)c1cc(Br)cc(Br)c1-n1c(-c2ccccc2)nc2c(Br)cc(Br)cc2c1=O` [DBR3, 3,5-Dibromo-2-(6,8-dibromo-4-oxo-2-phenyl-4H-quinazolin-3-yl)-benzoic acid], for which the EC50 in the data set with HIV-2(ROD) is greater than 125 µg/mL; in data set [1] it was greater than 100 µg/mL; in data set [2], greater than 100 µg/mL; with Vaccinia virus it was greater than 100 µg/mL; in data set [3], greater than 100 µg/mL. The “IC50b (50% cytotoxic concentration, reduces viability of mock-infected MT-4 cells by 50%)” value in the data set with mock-infected MT-4 cells was greater than 125 µg/mL. Besides, the Minimum cytotoxic concentration in the data set with HEL cultures was greater than 100 µg/mL.
`O=C(O)c1ccccc1-n1c(-c2ccccc2)nc2ccc(Br)cc2c1=O` [MBR1, 2-(6-Bromo-4-oxo-2-phenyl-4H-quinazolin-3-yl)-benzoic acid]: the EC50 in the data set on HIV-2(ROD) was greater than 125 µg/mL; in data set [1] it was greater than 20 µg/mL; in data set [2], greater than 20 µg/mL; in the data set on Vaccinia virus, greater than 20 µg/mL; in data set [3], greater than 20 µg/mL. Moreover, in the data set on mock-infected MT-4 cells, the “IC50b (50% cytotoxic concentration, reduces viability of mock-infected MT-4 cells by 50%)” value was greater than 125 µg/mL. In the data set with HEL cultures, this compound gave a Minimum cytotoxic concentration of 100 µg/mL.
On to `O=C(O)c1cc(Br)ccc1-n1c(-c2ccccc2)nc2ccc(Br)cc2c1=O` [MBR2, 5-Bromo-2-(6-bromo-4-oxo-2-phenyl-4H-quinazolin-3-yl)-benzoic acid], for which the EC50 in the data set on HIV-2(ROD) was greater than 60.4 µg/mL; in data set [1], 12 µg/mL (≈ 24 µM); in data set [2], 12 µg/mL (≈ 24 µM); with Vaccinia virus, 12 µg/mL (≈ 24 µM). In the data set on mock-infected MT-4 cells, the “IC50b (50% cytotoxic concentration, reduces viability of mock-infected MT-4 cells by 50%)” value amounted to 60.40 µg/mL. In data set [1] (HEL cultures, reduces virus-induced cytopathogenicity by 50 %), the “EC50 Herpes simplex virus-1 (KOS)” value is on record as “distinct antiviral activity”. Besides, the “EC50 Vaccinia virus” value in the data set on Vaccinia virus is given as “distinct antiviral activity”. The compound also registered a Minimum cytotoxic concentration with HEL cultures of 100 µg/mL.
For `NC(=O)c1ncn([C@@H]2O[C@H](CO)[C@@H](O)[C@H]2O)n1` [Ribavirin, reference compound], the EC50 (in data set [1]; in data set [2]; in the data set on Vaccinia virus; in data set [3]) was greater than 250 µg/mL throughout.
